Here are results for 14 compounds from ChEMBL document CHEMBL4425110, “ICI 56,780 Optimization: Structure-Activity Relationship Studies of 7-(2-Phenoxyethoxy)-4(1H)-quinolones with Antimalarial Activity” (J Med Chem, 2016).

The structures appear in SMILES notation. pEC50: −log10 of the molar value. Active and inactive are the calls of the source. The calls are words filed in the database; no cut-off is given here. Some results are limits rather than exact numbers.

Data set [1] is described as follows: Liver blood index, ratio of EC50 for Plasmodium falciparum TM90-C2B to EC50 for Plasmodium berghei. The data set is classed as functional. In short, it runs like this:
(§1)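 Liver-stage EC50 measured in vitro against P. berghei. Liver blood index is the blood-stage EC50 divided by the P. berghei EC50, using either W2 or TM90-C2B as the blood-stage strain.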

In data set [2] the test system is Plasmodium berghei. Kind of data set: Antimalarial activity against Plasmodium berghei. The format is functional, organism-based. In short, it runs like this:
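In vitro liver-stage (exoerythrocytic) assay against P. berghei; the value is the EC50 (nM).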

Data set [3] has as its system Plasmodium falciparum. Kind of data set: Antimalarial activity against Plasmodium falciparum TM90-C2B. The data set is classed as functional, organism-based.
Data set [4] has as its system Plasmodium berghei. Kind of data set: Antimalarial activity against Plasmodium berghei infected in mouse assessed as inhibition of parasitemia at 50 mg/kg, po administered as single dose measured on day 3 post drug exposure relative to untreated control. The format is functional. Conditions: 72 h. Summed up:
(§2)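 Two infected mice per compound were each given a single oral dose of 50 mg/kg, suspended in PEG400, on day 1 post-exposure. Parasitemia was assessed on days 3 and 6 post-exposure.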

Data set [5] deals with Plasmodium falciparum. Kind of data set: Resistance index, ratio of EC50 for Plasmodium falciparum TM90-C2B to EC50 for Plasmodium falciparum W2. The data set is classed as functional.
Data set [6] has as its system Plasmodium berghei. Put plainly: Antimalarial activity against Plasmodium berghei infected in mouse assessed as inhibition of parasitemia at 50 mg/kg, po administered as single dose measured on day 6 post drug exposure relative to untreated control. The data set is classed as functional. Conditions: 144 h. Summed up: as §2
Another data set relates to J774. Kind of data set: Cytotoxicity against mouse J774 cells. The data set is classed as cell-based.
The subject of data set [7] is Plasmodium falciparum. Kind of data set: Antimalarial activity against Plasmodium falciparum W2. The data set is classed as functional, organism-based.
A short description of data set [8]: Liver blood index, ratio of EC50 for Plasmodium falciparum W2 to EC50 for Plasmodium berghei. The format is functional. In short, it runs like this:
as §1

Data set [9] concerns Plasmodium berghei. Kind of data set: Antimalarial activity against GFP expressing Plasmodium berghei infected in mouse assessed as average time for mouse death at 10 mg/kg, po administered on days 3, 4 and 5 and measured on day 6 post drug exposure by Giemsa staining based modified Thompson test. The data set is classed as functional.
In data set [10] the test system is Plasmodium berghei. Kind of data set: Antimalarial activity against GFP expressing Plasmodium berghei infected in mouse assessed as inhibition of parasitemia at 10 mg/kg, po administered on days 3, 4 and 5 and measured on day 6 post drug exposure by Giemsa staining based modified Thompson test. The data set is classed as functional. Conditions: 144 h.
The subject of data set [11] is Plasmodium berghei. Put plainly: Antimalarial activity against GFP expressing Plasmodium berghei infected in mouse assessed as inhibition of parasitemia at 10 mg/kg, po administered on days 3, 4 and 5 and measured on day 13 post drug exposure by Giemsa staining based modified Thompson test. The format is functional, organism-based.
A short description of data set [12]: Solubility in pH 6.5 buffer by HPLC based UV spectroscopy. The data set is classed as physicochemical.

With `COC(=O)c1c[nH]c2cc(OCCOc3ccccc3)c(Cl)cc2c1=O`, the Ratio EC50 in [1] came out at 9790; in the data set on Plasmodium falciparum [5], 62.1; in data set [8] it was 158. Further, the pEC50 in the data set with Plasmodium berghei [2] was 10.20; in the data set with Plasmodium falciparum [3], 6.21; in the data set on J774 it was less than 4.70; in the data set on Plasmodium falciparum [7], 8.00. Further, the inhibition in vivo at 50 mg/kg in the data set on Plasmodium berghei [4] and with Plasmodium berghei [6] was less than 1% each time.
Turning to `O=C1C(O)=C([C@H]2CC[C@H](c3ccc(Cl)cc3)CC2)C(=O)c2ccccc21` [ATOVAQUONE], the Time in the data set on Plasmodium berghei [9] was determined as 30 days.
For the compound `COC(=O)c1c[nH]c2cc(OCCc3ccccc3)ccc2c1=O`, the pEC50 in the data set with Plasmodium falciparum [3] was 5.11; in the data set on J774, 4.76; with Plasmodium falciparum [7], 6.86. Further, the inhibition in vivo at 50 mg/kg with Plasmodium berghei [4] was 60%; with Plasmodium berghei [6] it was less than 1%. The “Ratio EC50” value in the data set on Plasmodium falciparum [5] is 55.7.
`COC(=O)c1c[nH]c2ccc(OCCCc3ccccc3)cc2c1=O`: the Ratio EC50 in data set [1] was 331; with Plasmodium falciparum [5], 255; in [8] it was 1.3. Also, the pEC50 in the data set with Plasmodium berghei [2] was 7.95; in the data set with Plasmodium falciparum [3], 5.44; in the data set with J774 it was 4.77; in the data set with Plasmodium falciparum [7], 7.84. For the same compound, the inhibition in vivo at 50 mg/kg is 76.9% in the data set with Plasmodium berghei [4] and less than 1% in the data set on Plasmodium berghei [6].
On to `CCCCc1cc2c(=O)c(C(=O)OC)c[nH]c2cc1OCCOc1ccccc1`, for which the Ratio EC50 in data set [1] turned out to be 152; in the data set with Plasmodium falciparum [5], 202; in data set [8], 0.75. In addition, the pEC50 in the data set with Plasmodium berghei [2] is 10.28; in the data set with Plasmodium falciparum [3], 8.10; in the data set on J774, less than 4.70; in the data set with Plasmodium falciparum [7], 10.41. Further, the inhibition in vivo at 50 mg/kg amounted to 76.9% with Plasmodium berghei [4] and 49% in the data set with Plasmodium berghei [6]. Moreover, in the data set with Plasmodium berghei [9], the Time is 13 days. Moreover, the inhibition in vivo at 10 mg/kg with Plasmodium berghei [10] is less than 1%.
For `CCCCc1cc2c(=O)c(Br)c(C)[nH]c2cc1OCCOc1ccccc1`, the Ratio EC50 in data set [1] came out at 5.75; in the data set with Plasmodium falciparum [5], 4.69; in [8] it was 1.23. Besides, the pEC50 was 8.67 in the data set on Plasmodium berghei [2], 7.91 in the data set with Plasmodium falciparum [3], less than 5.00 in the data set with J774 and 8.59 in the data set with Plasmodium falciparum [7]. Further, the inhibition in vivo at 50 mg/kg in the data set with Plasmodium berghei [4] came out at 100%; in the data set on Plasmodium berghei [6], 49.5%. For the same compound, in the data set with Plasmodium berghei [9], the Time was found to be 13 days. The inhibition in vivo at 10 mg/kg in the data set with Plasmodium berghei [10] worked out at 61%. Moreover, in the data set on Plasmodium berghei [11], the outcome was inactive.
Take `COC(=O)c1c[nH]c2ccc(OCc3ccccc3)cc2c1=O`: the Ratio EC50 in data set [1] was found to be 8.66; in data set [8] it was 0.091. For the same compound, the pEC50 with Plasmodium berghei [2] was 6.90; with Plasmodium falciparum [3] it was 5.96; in the data set with J774 it was 5.12; in the data set on Plasmodium falciparum [7], 7.94. In addition, the inhibition in vivo at 50 mg/kg in the data set with Plasmodium berghei [6] is less than 1%.
In the case of `COC(=O)c1c[nH]c2cc(Oc3ccccc3)ccc2c1=O`, the values for the Ratio EC50 (in data set [1]; in the data set with Plasmodium falciparum [5]; in [8]) were 17.7, 117 and 0.15, respectively. In addition, the pEC50 is 6.96 with Plasmodium berghei [2], 5.71 with Plasmodium falciparum [3], 5.04 in the data set with J774 and 7.78 in the data set on Plasmodium falciparum [7]. Besides, the inhibition in vivo at 50 mg/kg with Plasmodium berghei [4] was 40%; in the data set with Plasmodium berghei [6], 29.8%.
Take `CCCCc1cc2c(=O)c(CC)c[nH]c2cc1OCCOc1ccccc1`: the Ratio EC50 in data set [1] came out at 0.725; with Plasmodium falciparum [5] it was 4.36; in [8] it was 0.166. The pEC50 with Plasmodium berghei [2] was 8.58; with Plasmodium falciparum [3] it was 8.72; with J774, 6.44; in the data set with Plasmodium falciparum [7] it was 9.36. Moreover, the inhibition in vivo at 50 mg/kg in the data set with Plasmodium berghei [4] was 69.2%; in the data set with Plasmodium berghei [6], 17.7%.
Take `COC(=O)c1c[nH]c2ccc(OCCc3ccccc3)cc2c1=O`: the Ratio EC50 in data set [1] is 438; in the data set with Plasmodium falciparum [5], 124; in [8] it was 3.53. The pEC50 in the data set with Plasmodium berghei [2] was 8.16; in the data set on Plasmodium falciparum [3] it was 5.52; in the data set on J774, 5.66; with Plasmodium falciparum [7] it was 7.61. Moreover, the values for the inhibition in vivo at 50 mg/kg with Plasmodium berghei [4] and in the data set with Plasmodium berghei [6] were 7.69% and less than 1%, respectively.
With `CCCCc1cc2c(=O)c(I)c(C)[nH]c2cc1OCCOc1ccccc1`, the pEC50 in the data set with Plasmodium falciparum [3] is 8.23; in the data set on Plasmodium falciparum [7], 9.06. Besides, the results for the inhibition in vivo at 50 mg/kg in the data set on Plasmodium berghei [4] and in the data set on Plasmodium berghei [6] were 53.9% and 19.6%, respectively. Further, the “Ratio EC50” value with Plasmodium falciparum [5] was found to be 6.77.
Consider `CCCCc1cc2c(=O)c(C(=O)NCCO)c[nH]c2cc1OCCOc1ccccc1`, for which the Ratio EC50 in data set [1] was 460; in the data set on Plasmodium falciparum [5], 23.3; in data set [8], 19.8. Moreover, the pEC50 is 7.89 with Plasmodium berghei [2], 5.23 with Plasmodium falciparum [3], less than 4.70 in the data set with J774 and 6.60 in the data set with Plasmodium falciparum [7]. The inhibition in vivo at 50 mg/kg with Plasmodium berghei [4] was 40%; with Plasmodium berghei [6] it was less than 1%. For the same compound, the solubility in [12] was greater than 20 µM.
`CCCCc1cc2c(=O)c(C(=O)O)c[nH]c2cc1OCCOc1ccccc1`: the Ratio EC50 in data set [1] worked out at 4160; in the data set with Plasmodium falciparum [5], 17.3; in data set [8] it was 240. Besides, the pEC50 in the data set with Plasmodium berghei [2] was 9.57; in the data set on Plasmodium falciparum [3], 5.95; in the data set on J774 it was less than 4.70; in the data set on Plasmodium falciparum [7], 7.19.
For `COC(=O)c1c[nH]c2cc(OCCCc3ccccc3)ccc2c1=O`, the pEC50 is 8.28 in the data set on Plasmodium berghei [2], less than 6.11 in the data set with Plasmodium falciparum [3], 5.83 in the data set on J774 and 9.15 in the data set with Plasmodium falciparum [7]. Also, the inhibition in vivo at 50 mg/kg with Plasmodium berghei [4] came to 69.2%; in the data set on Plasmodium berghei [6], 47.1%. For the same compound, the “Ratio EC50” value in the data set with Plasmodium falciparum [5] is greater than 1100; in data set [8], 0.14.

One may read the pEC50 as the EC50 on a negative log10 scale, so that one unit is a factor of ten. Read a low pEC50 as a large EC50. In general, inhibition in vivo refers to the share of the control response that was lost under treatment. Usually solubility stands for the dissolved amount per volume that the medium holds. Low values mean little dissolved substance, high ones much dissolved substance.
